Source: ChEMBL document CHEMBL1135836, “Cyclodextrin-derived host molecules as reversal agents for the neuromuscular blocker rocuronium bromide: synthesis and structure-activity relationships” (J Med Chem, 2002)

What was measured:
Assay type in all cases: functional
[1] = test system: Felis catus; assay: Percentage of maximum change in blood pressure in anesthetized cat dosed at 0.2 umol/kg (by bolus injection)
In short: (§1)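 Anaesthetized cats, left for 1 h after surgery to stabilize. Tibialis anterior twitch was evoked via the sciatic nerve with supramaximal 0.25 ms pulses at 0.1 Hz. Rocuronium in phosphate buffer (pH 4) was infused continuously (10.24 ± 1.31 nmol kg-1 min-1). Increasing doses of agent in saline were then given as iv boluses while mean arterial blood pressure and heart rate were recorded; means of three independent experiments.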

[2] = test system: Felis catus; assay: Percentage of maximum change in blood pressure in anesthetized cat dosed at 0.4 umol/kg (by bolus injection); in short: as §1
[3] = test system: Felis catus; assay: Percentage of maximum change in blood pressure in anesthetized cat dosed at 0.6 umol/kg (by bolus injection); in short: as §1
[4] = test system: Felis catus; assay: Percentage of maximum change in blood pressure in anesthetized cat dosed at 0.8 umol/kg (by bolus injection); in short: as §1
[5] = test system: Felis catus; assay: % of maximum change of decrease in HR by vagal stimulation in anesthetized cat at 0.2umol/kg, by bolus injection
[6] = test system: Felis catus; assay: % of maximum change of decrease in HR by vagal stimulation in anesthetized cat at 0.4umol/kg, by bolus injection
[7] = test system: Cavia porcellus; assay: In vivo reversal activity versus ~90% block by rocuronium in guinea pig
In short: (§2)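 Male Dunkin-Hartley guinea pigs (600-900 g), anaesthetized ip with pentobarbitone 10 mg/kg plus urethane 1000 mg/kg, tracheotomized and ventilated. Continuous iv rocuronium infusion (~10 nmol kg-1 min-1) was raised to a steady 85-90% block. Increasing iv doses of agent were given cumulatively. ED50 = 50% recovery versus preblock twitch, by regression. Mean ± SEM of at least two experiments, or one.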

[8] = test system: Felis catus; assay: Percentage of maximum change in blood pressure in anesthetized cat dosed at 1.0 umol/kg (by bolus injection); in short: as §1
[9] = test system: Felis catus; assay: Percentage of maximum change in blood pressure in anesthetized cat dosed at 1.2 umol/kg (by bolus injection); in short: as §1
[10] = test system: Felis catus; assay: Percentage of maximum change in blood pressure in anesthetized cat dosed at 1.4 umol/kg (by bolus injection); in short: as §1
[11] = test system: Felis catus; assay: Percentage of maximum change in blood pressure in anesthetized cat dosed at 1.6 umol/kg (by bolus injection); in short: as §1
[12] = test system: Felis catus; assay: % of maximum change of increase in contraction of nictitating membrane in anesthetized cat at 0.2umol/kg, by bolus injection
[13] = test system: Felis catus; assay: % of maximum change of increase in contraction of nictitating membrane in anesthetized cat at 0.6umol/kg, by bolus injection
[14] = test system: Felis catus; assay: % of maximum change of increase in contraction of nictitating membrane in anesthetized cat at 0.8umol/kg, by bolus injection
[15] = test system: Felis catus; assay: % of maximum change of increase in contraction of nictitating membrane in anesthetized cat at 1.0umol/kg, by bolus injection
[16] = test system: Felis catus; assay: % of maximum change of increase in contraction of nictitating membrane in anesthetized cat at 1.2umol/kg, by bolus injection
[17] = test system: Felis catus; assay: % of maximum change of increase in contraction of nictitating membrane in anesthetized cat at 1.4umol/kg, by bolus injection
[18] = test system: Felis catus; assay: % of maximum change of increase in contraction of nictitating membrane in anesthetized cat at 1.6umol/kg, by bolus injection
[19] = test system: Felis catus; assay: % of maximum change of increase in contraction of nictitating membrane in anesthetized cat at 1.8umol/kg, by bolus injection
[20] = test system: Felis catus; assay: % of maximum change of decrease in HR by vagal stimulation in anesthetized cat at 0.6umol/kg, by bolus injection
[21] = test system: Felis catus; assay: % of maximum change of decrease in HR by vagal stimulation in anesthetized cat at 0.8umol/kg, by bolus injection
[22] = test system: Felis catus; assay: % of maximum change of decrease in HR by vagal stimulation in anesthetized cat at 1.0umol/kg, by bolus injection
[23] = test system: Felis catus; assay: % of maximum change of decrease in HR by vagal stimulation in anesthetized cat at 1.2umol/kg, by bolus injection
[24] = test system: Felis catus; assay: % of maximum change of decrease in HR by vagal stimulation in anesthetized cat at 1.4umol/kg, by bolus injection
[25] = test system: Felis catus; assay: % of maximum change of decrease in HR by vagal stimulation in anesthetized cat at 1.6umol/kg, by bolus injection
[26] = test system: Felis catus; assay: % of maximum change of decrease in HR by vagal stimulation in anesthetized cat at 1.8umol/kg, by bolus injection
[27] = test system: Felis catus; assay: Percentage of maximum change of heart rate in anesthetized cat at 0.2umol/kg, by bolus injection; in short: as §1
[28] = test system: Felis catus; assay: Percentage of maximum change of heart rate in anesthetized cat at 0.6umol/kg, by bolus injection; in short: as §1
[29] = test system: Felis catus; assay: Percentage of maximum change of heart rate in anesthetized cat at 0.8umol/kg, by bolus injection; in short: as §1
[30] = test system: Felis catus; assay: Percentage of maximum change of heart rate in anesthetized cat at 1.0umol/kg, by bolus injection; in short: as §1
[31] = test system: Felis catus; assay: Percentage of maximum change of heart rate in anesthetized cat at 1.2umol/kg, by bolus injection; in short: as §1
[32] = test system: Felis catus; assay: Percentage of maximum change of heart rate in anesthetized cat at 1.4umol/kg, by bolus injection; in short: as §1
[33] = test system: Felis catus; assay: Percentage of maximum change of heart rate in anesthetized cat at 1.6umol/kg, by bolus injection; in short: as §1
[34] = test system: Felis catus; assay: Percentage of maximum change of heart rate in anesthetized cat at 1.8umol/kg, by bolus injection; in short: as §1
[35] = test system: Cavia porcellus; assay: In vivo reversal activity versus ~90% block by rocuronium in guinea pig, expressed as % of maximum reversal at 0.3 umol/kg conc.; in short: as §2
[36] = species: Mus musculus; assay: In vitro reversal activity versus ~90% block by rocuronium in isolated mouse hemidiaphragm, expressed as % of maximum reversal at 3.6 uM conc.
[37] = species: Mus musculus; assay: In vitro reversal activity versus ~90% block by rocuronium in isolated mouse hemidiaphragm, expressed as effective conc.
[38] = test system: Felis catus; assay: Percentage of maximum change of heart rate in anesthetized cat at 0.4umol/kg, by bolus injection; in short: as §1
[39] = test system: Felis catus; assay: Percentage of maximum change in blood pressure in anesthetized cat dosed at 1.8 umol/kg (by bolus injection); in short: as §1
[40] = test system: Felis catus; assay: % of maximum change of increase in contraction of nictitating membrane in anesthetized cat at 0.4umol/kg, by bolus injection
[41] = species: Mus musculus; assay: In vitro reversal activity versus ~90% block by rocuronium in isolated mouse hemidiaphragm, expressed as % of maximum reversal at 216 uM conc.
[42] = test system: Cavia porcellus; assay: In vivo reversal activity versus ~90% block by rocuronium in guinea pig, expressed as % of maximum reversal at 3.9 umol/kg conc.
In short: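 Male Dunkin-Hartley guinea pigs (600-900 g) anaesthetized ip with pentobarbitone 10 mg/kg plus urethane 1000 mg/kg, tracheotomized and artificially ventilated. Continuous iv rocuronium bromide infusion (~10 nmol kg-1 min-1) raised until steady-state twitch block of 85-90%. Increasing single iv doses of reversal agent given by a separate catheter. Max reversal is peak twitch recovery versus preblock height at highest dose tested; means ± SEM, n ≥ 2 or single experiment.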

[43] = species: Mus musculus; assay: In vitro reversal activity versus ~90% block by rocuronium in isolated mouse hemidiaphragm, expressed as % of maximum reversal at 18 uM conc.

`O=C([O-])CCSCC1O[C@@H]2O[C@@H]3C(CSCCC(=O)[O-])O[C@H](O[C@@H]4C(CSCCC(=O)[O-])O[C@H](O[C@@H]5C(CSCCC(=O)[O-])O[C@H](O[C@@H]6C(CSCCC(=O)[O-])O[C@H](O[C@@H]7C(CSCCC(=O)[O-])O[C@H](O[C@@H]8C(CSCCC(=O)[O-])O[C@H](O[C@@H]9C(CSCCC(=O)[O-])O[C@H](O[C@H]1C(O)C2O)C(O)C9O)C(O)C8O)C(O)C7O)C(O)C6O)C(O)C5O)C(O)C4O)C(O)C3O.[Na+].[Na+].[Na+].[Na+].[Na+].[Na+].[Na+].[Na+]` (stereo partly specified) was tested. Which BP [1] did it give?
The BP was -7.3 mmHg.

And the BP [2]?
Its BP is -6.5 mmHg.

And the BP [3]?
Its BP is 3.5 mmHg.

What about the BP [4] of the same compound?
Its BP is -3.3 mmHg.

What about the Decrease [5] of the same compound?
The Decrease was -2.9%.

And the Decrease [6]?
Its Decrease is -6.7%.

What about the ED50 [7] of the same compound?
The ED50 was 0.03 µmol/kg.

And the BP [8]?
Its BP is -3.2 mmHg.

And the BP [9]?
The BP was -3.3 mmHg.

And the BP [10]?
Its BP is -3.3 mmHg.

And the BP [11]?
The BP was -5 mmHg.

What about the Max change [12] of the same compound?
The Max change was 0%.

What about the Max change [13] of the same compound?
Its Max change is 0%.

What about the Max change [14] of the same compound?
The Max change was 3.7%.

What about the Max change [15] of the same compound?
Its Max change is 8.7%.

What about the Max change [16] of the same compound?
The Max change was 3.7%.

What about the Max change [17] of the same compound?
Its Max change is 3.7%.

And the Max change [18]?
Its Max change is 3.7%.

And the Max change [19]?
Its Max change is 12.5%.

And the Decrease [20]?
The Decrease was -6.7%.

What about the Decrease [21] of the same compound?
Its Decrease is 2.2%.

What about the Decrease [22] of the same compound?
The Decrease was 0%.

And the Decrease [23]?
Its Decrease is 0%.

And the Decrease [24]?
Its Decrease is 0.7%.

What about the Decrease [25] of the same compound?
Its Decrease is 0%.

What about the Decrease [26] of the same compound?
Its Decrease is 11%.

And the HR [27]?
The HR was -4.1%.

What about the HR [28] of the same compound?
The HR was -7.5 beats min-1.

And the HR [29]?
Its HR is -6.3 beats min-1.

What about the HR [30] of the same compound?
Its HR is -3.4 beats min-1.

And the HR [31]?
Its HR is -4 beats min-1.

And the HR [32]?
The HR was -3.7 beats min-1.

What about the HR [33] of the same compound?
Its HR is -6.9 beats min-1.

And the HR [34]?
The HR was -14.3 beats min-1.

And the Max reversal [35]?
Its Max reversal is 92.5%.

And the Max reversal [36]?
Its Max reversal is 95.1%.

And the EC50 [37]?
Its EC50 is 1.2 µM.

What about the HR [38] of the same compound?
Its HR is -5.5 beats min-1.

And the BP [39]?
Its BP is -5 mmHg.

What about the Max change [40] of the same compound?
Its Max change is 0%.

With `O=C([O-])c1ccccc1SCC1O[C@@H]2O[C@@H]3C(CSc4ccccc4C(=O)[O-])O[C@H](O[C@@H]4C(CSc5ccccc5C(=O)[O-])O[C@H](O[C@@H]5C(CSc6ccccc6C(=O)[O-])O[C@H](O[C@@H]6C(CSc7ccccc7C(=O)[O-])O[C@H](O[C@@H]7C(CSc8ccccc8C(=O)[O-])O[C@H](O[C@@H]8C(CSc9ccccc9C(=O)[O-])O[C@H](O[C@@H]9C(CSc%10ccccc%10C(=O)[O-])O[C@H](O[C@H]1C(O)C2O)C(O)C9O)C(O)C8O)C(O)C7O)C(O)C6O)C(O)C5O)C(O)C4O)C(O)C3O.[Na+].[Na+].[Na+].[Na+].[Na+].[Na+].[Na+].[Na+]` (stereo partly specified) as the compound, how does the Max reversal [41] read?
Its Max reversal is 42.3%.

And the EC50 [37]?
Its EC50 is 227 µM.

`OCCCCSCC1O[C@@H]2O[C@@H]3C(CSCCCCO)O[C@H](O[C@@H]4C(CSCCCCO)O[C@H](O[C@@H]5C(CSCCCCO)O[C@H](O[C@@H]6C(CSCCCCO)O[C@H](O[C@@H]7C(CSCCCCO)O[C@H](O[C@@H]8C(CSCCCCO)O[C@H](O[C@@H]9C(CSCCCCO)O[C@H](O[C@H]1C(O)C2O)C(O)C9O)C(O)C8O)C(O)C7O)C(O)C6O)C(O)C5O)C(O)C4O)C(O)C3O` (stereo partly specified) was tested. Which ED50 [7] did it give?
The ED50 was 3.94 µmol/kg.

What about the Max reversal [42] of the same compound?
The Max reversal was 52.8%.

And the Max reversal [43]?
Its Max reversal is 78.9%.

What about the EC50 [37] of the same compound?
The EC50 was 6.5 µM.
